# Measurements taken from ChEMBL document CHEMBL1125894, “Dual-action cephalosporins: cephalosporin 3'-quaternary ammonium quinolones” (1991).
# Tests used:
# [1] = system: Streptococcus pneumoniae; assay: In vivo activity in murine against Streptococcus pneumoniae 6301 infection after sc administration.; type: functional
# Method in brief: (§1)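 Mouse protection test in CD1 Swiss albino mice (18–20 g). Mice were infected intraperitoneally with 0.5 mL of a diluted bacterial suspension, then treated within 5 min with one 1.0 mL subcutaneous dose at the dorsal base of the neck. Doses ranged from 0.05 to 250 mg/kg, with six mice per group. ED50 was calculated by the Reed–Muench method.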
# [2] = molecular target: T1, Penicillin-binding protein 1B (Escherichia coli K-12) (UniProt P02919); assay: Concentration required for 90% inhibition against 90 kDa penicillin-binding protein 1b binding using [14C]-Pen G as the radioligand.
# T1 sequence (whole entry): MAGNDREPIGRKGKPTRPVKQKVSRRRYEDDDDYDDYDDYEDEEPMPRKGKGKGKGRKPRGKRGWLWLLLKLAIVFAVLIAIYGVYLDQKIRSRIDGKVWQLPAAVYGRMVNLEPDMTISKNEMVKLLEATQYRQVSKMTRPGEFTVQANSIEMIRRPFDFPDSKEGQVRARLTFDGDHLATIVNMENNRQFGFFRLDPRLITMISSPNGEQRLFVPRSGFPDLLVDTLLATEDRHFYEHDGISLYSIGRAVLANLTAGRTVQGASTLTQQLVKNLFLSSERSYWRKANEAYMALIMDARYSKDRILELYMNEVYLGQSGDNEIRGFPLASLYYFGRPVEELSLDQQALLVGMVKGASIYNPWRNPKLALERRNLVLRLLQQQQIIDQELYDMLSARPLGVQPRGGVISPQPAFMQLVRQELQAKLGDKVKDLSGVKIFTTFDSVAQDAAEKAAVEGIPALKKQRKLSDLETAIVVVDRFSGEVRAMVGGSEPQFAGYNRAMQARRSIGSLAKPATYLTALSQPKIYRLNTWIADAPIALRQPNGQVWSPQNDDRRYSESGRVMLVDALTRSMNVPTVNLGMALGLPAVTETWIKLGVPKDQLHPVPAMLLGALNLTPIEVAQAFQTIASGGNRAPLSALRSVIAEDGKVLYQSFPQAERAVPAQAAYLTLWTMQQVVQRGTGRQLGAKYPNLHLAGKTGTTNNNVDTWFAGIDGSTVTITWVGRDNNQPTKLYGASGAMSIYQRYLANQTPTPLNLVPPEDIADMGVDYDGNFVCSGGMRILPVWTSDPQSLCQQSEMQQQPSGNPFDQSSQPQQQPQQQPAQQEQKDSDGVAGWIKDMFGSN
# Method in brief: (§2)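 Solubilized membranes from sonicated E. coli DC-0 were used. PBP binding was measured as inhibition of [14C]penicillin G binding to each PBP.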
# [3] = system: Escherichia coli; assay: In vitro antibacterial activity against Escherichia coli 257; type: functional
# Method in brief: (§3)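 Serial 2-fold dilutions in the NCCLS broth microdilution method for aerobic nonfastidious organisms, with an 18-h incubation. The value is reported as the minimum inhibitory concentration (MIC).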
# [4] = system: Serratia marcescens; assay: In vivo activity in murine against Serratia marcescens SM infection after sc administration.; type: functional; method in brief: as §1
# [5] = system: Staphylococcus aureus; assay: In vitro antibacterial activity against Staphylococcus aureus 95(MR); type: functional
# Method in brief: (§4)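 Staphylococci were tested by the standard agar dilution procedure using serial 2-fold dilutions of agent. The value is reported as the MIC.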
# [6] = system: Escherichia coli; assay: Concentration required for 90% inhibition against 60 kDa penicillin-binding protein 3 binding using [14C]-Pen G as the radioligand.; method in brief: as §2
# [7] = molecular target: T2, Peptidoglycan D,D-transpeptidase MrdA (Escherichia coli K-12) (UniProt P0AD65); assay: Concentration required for 90% inhibition against 66 kDa penicillin-binding protein 2 binding using [14C]-Pen G as the radioligand.; method in brief: as §2
# T2 sequence (whole entry): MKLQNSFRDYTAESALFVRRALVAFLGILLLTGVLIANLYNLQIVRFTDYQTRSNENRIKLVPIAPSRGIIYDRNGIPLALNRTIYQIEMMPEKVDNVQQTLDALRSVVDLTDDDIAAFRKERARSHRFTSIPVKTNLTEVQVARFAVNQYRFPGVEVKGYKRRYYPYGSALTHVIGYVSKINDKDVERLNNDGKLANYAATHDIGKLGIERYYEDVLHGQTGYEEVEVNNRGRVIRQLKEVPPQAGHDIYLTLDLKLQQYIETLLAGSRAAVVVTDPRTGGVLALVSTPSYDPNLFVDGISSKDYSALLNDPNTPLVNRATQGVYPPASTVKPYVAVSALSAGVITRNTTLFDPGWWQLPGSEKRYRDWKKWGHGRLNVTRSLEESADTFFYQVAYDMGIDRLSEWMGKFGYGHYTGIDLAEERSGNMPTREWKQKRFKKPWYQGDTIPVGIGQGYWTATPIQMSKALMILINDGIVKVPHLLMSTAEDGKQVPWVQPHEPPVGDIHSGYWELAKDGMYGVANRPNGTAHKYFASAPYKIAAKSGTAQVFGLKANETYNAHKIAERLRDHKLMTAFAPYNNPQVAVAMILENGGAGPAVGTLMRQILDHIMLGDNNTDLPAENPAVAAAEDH
# [8] = system: Streptococcus pyogenes; assay: In vitro antibacterial activity against Streptococcus pyogenes 4; type: functional
# Method in brief: (§5)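 Broth macrodilution with serial 2-fold dilutions in cation-supplemented Mueller-Hinton broth containing 10% goat serum. The value is reported as the MIC.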
# [9] = system: Enterobacter cloacae; assay: In vitro antibacterial activity against Enterobacter cloacae 5699; type: functional; method in brief: as §3
# [10] = system: Serratia marcescens; assay: In vitro antibacterial activity against Serratia marcescens SM; type: functional; method in brief: as §3
# [11] = system: Escherichia coli; assay: Antibacterial activity against Escherichia coli DC-O; type: functional; method in brief: as §3
# [12] = system: Streptococcus pneumoniae; assay: In vitro antibacterial activity against Streptococcus pneumoniae 6301; type: functional; method in brief: as §5
# [13] = system: Citrobacter freundii; assay: In vitro antibacterial activity against Citrobacter freundii BS 16; type: functional; method in brief: as §3
# [14] = system: Enterobacter cloacae; assay: In vitro antibacterial activity against Enterobacter cloacae P99; type: functional; method in brief: as §3
# [15] = system: Pseudomonas aeruginosa; assay: In vivo activity in murine against Pseudomonas aeruginosa 5712 infection after sc administration.; type: functional; settings: Pseudomonas aeruginosa, sc; read-out: ED50
# Method in brief: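 Mouse protection test in CD1 Swiss albino mice (18–20 g) infected intraperitoneally with 0.5 mL of diluted P. aeruginosa suspension. Mice received 1.0 mL subcutaneously at the neck base within 5 min of infection and a second treatment 3 h after infection. Doses ranged from 0.05 to 250 mg/kg, with six mice per group. ED50 was calculated by the Reed–Muench method.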
# [16] = system: Klebsiella pneumoniae; assay: In vitro antibacterial activity against Klebsiella pneumoniae A; type: functional; method in brief: as §3
# [17] = system: Pseudomonas aeruginosa; assay: In vitro antibacterial activity against Pseudomonas aeruginosa 5712; type: functional; method in brief: as §3
# [18] = molecular target: T3, Penicillin-binding protein 1A (Escherichia coli K-12) (UniProt P02918); assay: Concentration required for 90% inhibition against 90 kDa penicillin-binding protein 1a binding using [14C]-Pen G as the radioligand.; method in brief: as §2
# T3 sequence (whole entry): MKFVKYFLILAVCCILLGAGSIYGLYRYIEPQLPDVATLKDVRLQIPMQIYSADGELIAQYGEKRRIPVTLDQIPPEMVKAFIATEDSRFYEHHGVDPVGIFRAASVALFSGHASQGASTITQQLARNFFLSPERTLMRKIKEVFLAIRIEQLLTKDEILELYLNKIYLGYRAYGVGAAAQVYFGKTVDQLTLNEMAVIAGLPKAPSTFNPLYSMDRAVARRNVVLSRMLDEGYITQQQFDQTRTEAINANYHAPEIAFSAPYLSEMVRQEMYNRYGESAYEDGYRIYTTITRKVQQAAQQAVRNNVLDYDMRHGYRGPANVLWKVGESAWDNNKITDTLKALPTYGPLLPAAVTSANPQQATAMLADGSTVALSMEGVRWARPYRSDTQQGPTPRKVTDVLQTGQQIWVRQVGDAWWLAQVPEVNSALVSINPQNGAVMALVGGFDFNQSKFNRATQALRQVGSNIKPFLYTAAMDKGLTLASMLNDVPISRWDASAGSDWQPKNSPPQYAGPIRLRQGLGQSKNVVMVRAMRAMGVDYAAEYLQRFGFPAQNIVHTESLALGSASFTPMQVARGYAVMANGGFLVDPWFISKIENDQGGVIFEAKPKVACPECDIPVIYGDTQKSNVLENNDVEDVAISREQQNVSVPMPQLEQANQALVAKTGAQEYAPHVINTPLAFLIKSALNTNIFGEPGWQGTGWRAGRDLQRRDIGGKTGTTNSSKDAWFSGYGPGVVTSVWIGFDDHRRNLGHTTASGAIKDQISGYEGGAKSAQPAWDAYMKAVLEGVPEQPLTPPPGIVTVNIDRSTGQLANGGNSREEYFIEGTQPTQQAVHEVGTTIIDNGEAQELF
# [19] = system: Staphylococcus aureus; assay: In vitro antibacterial activity against Staphylococcus aureus Smith(MS); type: functional; method in brief: as §4
# [20] = system: Streptococcus pyogenes; assay: In vivo activity in murine against Streptococcus pyogenes 4 infection after sc administration.; type: functional; method in brief: as §1
# [21] = system: Escherichia coli; assay: In vivo activity in murine against Escherichia coli 257 infection after sc administration.; type: functional; settings: Escherichia coli, sc; read-out: ED50; method in brief: as §1
# [22] = system: Enterobacter cloacae; assay: In vivo activity in murine against Enterobacter cloacae 5699 infection after sc administration.; type: functional; method in brief: as §1
# [23] = system: Staphylococcus aureus; assay: In vivo activity in murine against Staphylococcus aureus 753(MR) infection after sc administration.; type: functional; method in brief: as §1
# [24] = system: Citrobacter freundii; assay: In vivo activity in murine against Citrobacter freundii BS#16 infection after sc administration.; type: functional
# Method in brief: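 CD1 Swiss albino mice (18–20 g) infected intraperitoneally with 0.5 mL diluted bacterial culture suspension. Single subcutaneous treatment within 5 min, 1.0 mL at dorsal base of neck, serial dilutions spanning 0.05–250 mg/kg. Six mice per treatment and control group. ED50 (50% protective dose) derived by Reed and Muench method.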
# [25] = system: Klebsiella pneumoniae; assay: In vivo activity in murine against Klebsiella pneumoniae A infection after sc administration.; type: functional; method in brief: as §1
# [26] = system: Staphylococcus aureus; assay: In vivo activity in murine against Staphylococcus aureus Smith (MS) infection after sc administration.; type: functional; method in brief: as §1
smiles,measurement,setting,value
CO/N=C(\C(=O)N[C@@H]1C(=O)N2C(C(=O)[O-])=C(C[N+]3(C)CCN(c4c(F)cc5c(=O)c(C(=O)O)cn(CCF)c5c4F)CC3)CS[C@H]12)c1csc(N)n1,ED50,[1],12 mg/kg
same,Concentration,[2],> 100 µg/mL
same,MIC,[3],0.125 µg/mL
same,ED50,[4],10 mg/kg
same,MIC,[5],4 µg/mL
same,Concentration,[6],0.1 µg/mL
same,Concentration,[7],100 µg/mL
same,MIC,[8],0.125 µg/mL
same,MIC,[9],0.5 µg/mL
same,MIC,[10],1 µg/mL
same,MIC,[11],0.2 µg/mL
same,MIC,[12],0.063 µg/mL
same,MIC,[13],2 µg/mL
same,MIC,[14],0.5 µg/mL
same,ED50,[15],> 250 mg/kg
same,MIC,[16],0.5 µg/mL
same,MIC,[17],32 µg/mL
same,Concentration,[18],> 100 µg/mL
same,MIC,[19],4 µg/mL
same,ED50,[20],< 5 mg/kg
same,ED50,[21],< 0.5 mg/kg
CC(C)(O/N=C(\C(=O)N[C@@H]1C(=O)N2C(C(=O)[O-])=C(C[n+]3ccccc3)CS[C@H]12)c1csc(N)n1)C(=O)O [CEFTAZIDIME],ED50,[1],3 mg/kg
same,ED50,[22],25 mg/kg
same,ED50,[4],67 mg/kg
same,ED50,[15],217 mg/kg
same,ED50,[23],62 mg/kg
same,ED50,[24],22 mg/kg
same,ED50,[25],< 2 mg/kg
same,ED50,[26],< 2 mg/kg
same,ED50,[20],12 mg/kg
same,ED50,[21],< 0.5 mg/kg
